Reference: ChEMBL document CHEMBL1157968, “Chemical and cytotoxic constituents from the leaves of Cinnamomum kotoense” (2006)

Tests used:
Type in all cases: functional
HeLa [1] = experiment: Cell cycle arrest in human HeLa cells assessed as G2/M phase accumulation at 25 after 24 hrs by FACS
Method in brief: (§1)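 HeLa cells seeded 5 × 10^5 per dish 48 h ahead in DMEM with 10% FCS, then exposed to compound for 24 h (DMSO 0.1% final). Adherent and floating cells pooled, fixed in PBS-MeOH (1:2) at 4 °C for at least 18 h, and stained with PI (50 µg/mL) plus RNase A for 30 min at room temperature. Flow cytometry at 488 nm excitation, doublets gated out; phase percentages taken from DNA histograms.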

HeLa [2] = experiment: Cell cycle arrest in human HeLa cells assessed as S phase accumulation at 25 50 after 24 hrs by FACS; method in brief: as §1
HeLa [3] = experiment: Induction of apoptosis in human HeLa cells assessed as increase in intracellular peroxide level at 100 uM after 3 hrs by FACS relative to untreated control
Method in brief: (§2)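 HeLa cells at 80% confluence were refed and exposed to 100 µM for 1, 3 or 24 h. They were loaded with 10 µM DCFH-DA for 30 min in the dark, trypsinized and resuspended in PBS. DCF fluorescence was measured by flow cytometry and expressed as fold versus untreated cells. At least three experiments.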

HeLa [4] = experiment: Cell cycle arrest in human HeLa cells pretreated with 100 uM Boc-Asp(OMe)-fmk for 1 hr assessed as S phase accumulation at 100 uM after 24 hrs by FACS
Method in brief: (§3)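 HeLa cells pretreated for 1 h with the listed agent (10 mM GSH ethyl ester, 10 µM dexamethasone, 10 µM pifithrin, 100 µM Boc-Asp(OMe)-fmk or 5 µM cyclosporin A), then given 100 µM compound for 24 h. Cells fixed in PBS-MeOH, stained with PI/RNase and analysed by flow cytometry for DNA content. At least three experiments, one representative shown.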

HeLa [5] = experiment: Cell cycle arrest in human HeLa cells pretreated with 10 uM Dexamethasone for 1 hr assessed as G2/M phase accumulation at 100 uM after 24 hrs by FACS; method in brief: as §3
HeLa [6] = experiment: Induction of apoptosis in human HeLa cells assessed as increase caspase 3/7 activities at 100 uM after 6 hrs by FACS relative to control
Method in brief: (§4)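 After 3–24 h exposure at 100 µM, HeLa cells were trypsinized. 1 × 10^6 cells in DMEM were mixed 1:1 with Z-DEVD-R110 substrate reagent and incubated 1 h at 37 °C, then washed. Released R110 read per cell by flow cytometry (ex 488/em 520 nm) and expressed as fold over untreated cells. At least three runs.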

HeLa [7] = experiment: Cell cycle arrest in human HeLa cells pretreated with 10 uM Dexamethasone for 1 hr assessed as G1 phase accumulation at 100 uM after 24 hrs by FACS; method in brief: as §3
HeLa [8] = experiment: Induction of apoptosis in human HeLa cells assessed as increase in intracellular hydrogen peroxide level at 100 uM after 3 hrs by FACS relative to untreated control; method in brief: as §2
HeLa [9] = experiment: Induction of apoptosis in human HeLa cells assessed as increase in intracellular glutathione-depleted cell population at 100 uM after 24 hrs by FACS
Method in brief: (§5)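 HeLa cells at 80% confluence got fresh medium and were exposed for 24 h. Adherent and floating cells were pooled, adjusted to (1-2) × 10^6/mL and stained with 25 µM CMF-DA for 30 min at 37 °C. After washing, flow cytometry scored the percentage of GSH-negative cells. At least three experiments.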

HeLa [10] = experiment: Cell cycle arrest in human HeLa cells assessed as G2/M phase accumulation at 100 uM after 24 hrs by FACS; method in brief: as §1
HeLa [11] = experiment: Induction of apoptosis in human HeLa cells assessed as increase in intracellular peroxide level at 100 uM after 1 hr by FACS relative to untreated control; method in brief: as §2
HeLa [12] = experiment: Cell cycle arrest in human HeLa cells pretreated with 5 uM cyclosporin A for 1 hr assessed as G1 phase accumulation at 100 uM after 24 hrs by FACS; method in brief: as §3
HeLa [13] = experiment: Cell cycle arrest in human HeLa cells pretreated with 10 mM glutathione ethyl ester for 1 hr assessed as G2/M phase accumulation at 100 uM after 24 hrs by FACS; method in brief: as §3
HeLa [14] = experiment: Induction of apoptosis in human HeLa cells assessed as increase in intracellular hydrogen peroxide level at 100 uM after 1 hr by FACS relative to untreated control; method in brief: as §2
HeLa [15] = experiment: Induction of apoptosis in human HeLa cells assessed as number of cells with decreased mitochondrial membrane potential at 100 uM after 12 hrs by measuring rhodamine 123 fluorescence intensity; design: scale not given: the % may be the effect or the level left
Method in brief: (§6)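 Cells in DMEM/10% FCS, medium renewed at 80% confluence, then 100 µM agent (0.1% DMSO final) for 1–24 h. Stained with 5 µM rhodamine 123 for 30 min in the dark, washed, trypsinized and resuspended in PBS; flow cytometry, percentage of cells with weak rhodamine 123 staining (reduced ΔΨm); at least three experiments, representative shown.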

HeLa [16] = experiment: Induction of apoptosis in human HeLa cells assessed as number of cells with decreased mitochondrial membrane potential at 100 uM after 6 hrs by measuring rhodamine 123 fluorescence intensity; design: scale not given: the % may be the effect or the level left; method in brief: as §6
HeLa [17] = experiment: Cell cycle arrest in human HeLa cells assessed as subG1 phase accumulation at 25 uM after 24 hrs by FACS; method in brief: as §1
HeLa [18] = experiment: Induction of apoptosis in human HeLa cells assessed as increase in intracellular glutathione-depleted cell population at 50 uM after 24 hrs by FACS; method in brief: as §5
HeLa [19] = experiment: Induction of apoptosis in human HeLa cells pretreated with 10 uM pifithrin-alpha for 1 hr at 100 uM after 24 hrs by TUNEL assay
Method in brief: (§7)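 HeLa in DMEM/10% FCS, untreated or pretreated 1 h with listed inhibitor, then 100 µM agent (0.1% DMSO final) for 24 h. Pooled cells fixed in 1% paraformaldehyde (30 min, 4 °C), 70% EtOH (30 min, −20 °C); strand breaks labelled with TdT/fluorescein-BrdUTP (1 h, 37 °C), PI/RNase counterstain; flow cytometry, % apoptotic cells; ≥3 experiments.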

HeLa [20] = experiment: Induction of apoptosis in human HeLa cells assessed as increase caspase 3/7 activities at 100 uM after 24 hrs by FACS relative to control; method in brief: as §4
HeLa [21] = experiment: Cell cycle arrest in human HeLa cells pretreated with 10 uM pifithrin-alpha for 1 hr assessed as subG1 phase accumulation at 100 uM after 24 hrs by FACS; method in brief: as §3
HeLa [22] = experiment: Cell cycle arrest in human HeLa cells pretreated with 5 uM cyclosporin A for 1 hr assessed as subG1 phase accumulation at 100 uM after 24 hrs by FACS; method in brief: as §3
HeLa [23] = experiment: Induction of apoptosis in human HeLa cells pretreated with 100 uM Boc-Asp(OMe)-fmk for 1 hr at 100 uM after 24 hrs by TUNEL assay; method in brief: as §7
HeLa [24] = experiment: Induction of apoptosis in human HeLa cells assessed as increase caspase 3/7 activities at 100 uM after 3 hrs by FACS relative to control; method in brief: as §4
HeLa [25] = experiment: Cell cycle arrest in human HeLa cells assessed as G1 phase accumulation at 50 uM after 24 hrs by FACS; method in brief: as §1
HeLa [26] = experiment: Induction of apoptosis in human HeLa cells assessed as number of cells with decreased mitochondrial membrane potential at 100 uM after 24 hrs by measuring rhodamine 123 fluorescence intensity; design: scale not given: the % may be the effect or the level left; method in brief: as §6

What does the source list for `CCCCCCCCCCCCC/C=C(/C(=O)OC)[C@@H](O)C(C)=O` [SECOKOTOMOLIDE A]?
Activity (HeLa [1]): 28.7%; Activity (HeLa [2]): 20.3%; fold change (FC) (HeLa [3]): 2.9; Activity (HeLa [4]): 13.6%; Activity (HeLa [5]): 12.3%; fold change (FC) (HeLa [6]): 5.9; Activity (HeLa [7]): 53.9%; fold change (FC) (HeLa [8]): 2.9; Activity (HeLa [9]): 98%; Activity (HeLa [10]): 31%; fold change (FC) (HeLa [11]): 3.4; Activity (HeLa [12]): 47.7%; Activity (HeLa [13]): 11.6%; fold change (FC) (HeLa [14]): 3.4; Activity (HeLa [15]): 75.1%; Activity (HeLa [16]): 23%; Activity (HeLa [17]): 47.7%; Activity (HeLa [18]): 92%; Activity (HeLa [19]): 57.3%; fold change (FC) (HeLa [20]): 1.7; Activity (HeLa [21]): 40.9%; Activity (HeLa [22]): 61.2%; Activity (HeLa [23]): 39%; fold change (FC) (HeLa [24]): 3.5; Activity (HeLa [25]): 50.8%; Activity (HeLa [26]): 75.1%
